Source: BindingDB's records for doi:10.1016/j.bmc.2011.09.065 (2011)

Target: Amyloid-beta precursor protein (Homo sapiens, UniProt P05067)
Test: Binding affinity to human amyloid beta (1 to 42) fibril by fluorescence intensity assay
Outline: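 Fibrils grown from human insulin (3 mg/mL, Tris-HCl 50 mM pH 3), E. coli-expressed human α-syn (3 mg/mL, pH 7.4) or Aβ(1–42) (0.5 mg/ml, 1% NH4OH). Fibril level taken as supernatant protein depletion. Plate-reader intensity read at each ligand's maximal excitation/emission wavelengths, dye blanks subtracted. Kd from single-site saturation fit.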

Amyloid-beta precursor protein, sequence (P05067 whole entry): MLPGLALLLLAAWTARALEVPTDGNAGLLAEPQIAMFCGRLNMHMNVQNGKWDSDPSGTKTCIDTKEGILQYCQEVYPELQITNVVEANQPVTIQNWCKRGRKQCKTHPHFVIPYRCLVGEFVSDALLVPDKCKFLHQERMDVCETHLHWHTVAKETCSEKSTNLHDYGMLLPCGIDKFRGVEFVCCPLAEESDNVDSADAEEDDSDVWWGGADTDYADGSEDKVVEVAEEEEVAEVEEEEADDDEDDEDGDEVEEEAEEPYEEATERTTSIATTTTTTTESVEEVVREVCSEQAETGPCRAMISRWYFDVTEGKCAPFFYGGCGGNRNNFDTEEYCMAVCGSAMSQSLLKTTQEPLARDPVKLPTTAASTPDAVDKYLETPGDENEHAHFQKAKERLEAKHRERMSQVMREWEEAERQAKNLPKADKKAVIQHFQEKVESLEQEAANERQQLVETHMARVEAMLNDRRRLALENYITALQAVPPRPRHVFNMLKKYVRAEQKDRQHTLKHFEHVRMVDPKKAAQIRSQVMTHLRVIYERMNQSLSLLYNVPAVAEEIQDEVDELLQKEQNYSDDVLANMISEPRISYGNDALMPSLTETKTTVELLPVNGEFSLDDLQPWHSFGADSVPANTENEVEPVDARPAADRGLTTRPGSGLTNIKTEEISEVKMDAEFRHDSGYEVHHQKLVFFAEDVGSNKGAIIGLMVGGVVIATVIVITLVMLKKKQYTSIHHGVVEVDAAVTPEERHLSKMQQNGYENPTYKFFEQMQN

| SMILES | Kd [nM] |
| --- | --- |
| CN(CCF)c1ccc(/C=C\c2nc3ccccc3s2)cc1 | 42 |
| CN(CCF)c1ccc(/C=C/c2nc3ccccc3n2C)cc1 | 192 |
| CN(CCF)c1ccc(/C=C/c2nc3ccccc3[nH]2)cc1 | 278 |
| CN(CCF)c1ccc(/C=C\c2nc3ccccc3o2)cc1 | 167 |
| CN(CCF)c1ccc(/C=C/c2nc3ccccc3s2)cc1 | 91 |
| CN(CCF)c1ccc(/C=C\c2nc3ccccc3n2C)cc1 | 286 |
| CN(CCF)c1ccc(/C=C/c2nc3ccccc3o2)cc1 | 222 |
